Assay [1] deals with HCT-116. Briefly: Antiproliferative activity against human HCT-116 cells assessed as reduction in cell viability incubated for 72 hrs by MTT assay. It counts as functional, cell-based. The conditions noted are these: HCT-116, 72 h. The method, boiled down:
(§1)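 Growth inhibition after 72 h continuous exposure of HCT-116 colorectal carcinoma or KG-1 acute myelogenous leukemia cells; concentration giving 50% inhibition taken from dose–response curves.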

The subject of the next assay is KG-1. Briefly: Antiproliferative activity against human KG-1 cells assessed as reduction in cell viability incubated for 72 hrs by MTT assay. Particulars: KG-1, 72 h. The assay is classed as functional, cell-based. The method, boiled down: as §1
On the technique in general: Tetrazolium dyes change colour on reduction, which living cells bring about.

The test system of assay [2] is HCT-116. Put plainly: Antitumor activity against human HCT-116 cells xenografted in athymic nude mouse assessed as tumor growth inhibition at 25 mg/kg, po administered for 26 days relative to control. It counts as functional. Particulars: HCT-116, po, 624 h, time 26 day. An outline of the steps:
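Subcutaneous HCT-116 human colorectal carcinoma xenografts in athymic female nude mice; oral dosing at 25 mg/kg over a 26-day period, with capecitabine given as positive control; tumor growth followed, N = 3, SD shown.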
For orientation: Xenograft models place foreign cells or tissue in a host animal.

For assay [3], the system named is SK-BR-3. Put plainly: Induction of DNA damage in human SK-BR-3 cells assessed as increase in tail DNA measured at 1 uM after 72 hrs by neutral comet assay relative to control. Particulars: in the assay text read “alkaline comet assay” for “neutral comet assay”. It counts as functional. The method, boiled down:
(§2)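 Comet assay scoring DNA damage as % DNA in tail; cells exposed to 0.5, 1.0 or 2.0 μM etoposide or 1.0, 3.0 or 10 μM test nucleoside; mean of scored comets per sample with SE and 80% confidence interval.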

Assay [4] deals with SK-BR-3. Briefly: Induction of DNA damage in human SK-BR-3 cells assessed as increase in tail DNA measured at 2 uM after 72 hrs by neutral comet assay relative to control. The assay is classed as functional. The conditions noted are these: in the assay text read “alkaline comet assay” for “neutral comet assay”. An outline of the steps:
as §2

In assay [5] the test system is SK-BR-3. Put plainly: Induction of DNA damage in human SK-BR-3 cells assessed as increase in tail DNA measured at 0.5 uM after 72 hrs by neutral comet assay relative to control. It counts as functional. The conditions noted are these: in the assay text read “alkaline comet assay” for “neutral comet assay”. An outline of the steps:
as §2

Assay [6] deals with SK-BR-3. Put plainly: Induction of DNA damage in human SK-BR-3 cells assessed as increase in tail DNA measured at 10 uM after 72 hrs by neutral comet assay relative to control. The conditions noted are these: in the assay text read “alkaline comet assay” for “neutral comet assay”. The assay is classed as functional. An outline of the steps: as §2
Assay [7] has as its system SK-BR-3. Put plainly: Induction of DNA damage in human SK-BR-3 cells assessed as increase in tail DNA measured at 3 uM after 72 hrs by neutral comet assay relative to control. The assay is classed as functional. The conditions noted are these: in the assay text read “alkaline comet assay” for “neutral comet assay”. An outline of the steps: as §2

Usually IC50 stands for the midpoint of a concentration-inhibition curve. Usually inhibition in vivo stands for the percentage by which the read-out fell short of the control. As for `CCCCCOC(=O)Nc1nc(=O)n([C@@H]2O[C@H](CO)[C@@H](O)C2(F)F)cc1F`, the IC50 in the assay on HCT-116 [1] came to 370 nM; with KG-1 it was 130 nM. Also, the inhibition in vivo at 25 mg/kg with HCT-116 [2] amounted to 40%.

On to `CCCCCOC(=O)Nc1nc(=O)n([C@@H]2O[C@H](C)[C@@H](O)[C@H]2O)cc1F` [CAPECITABINE], for which the IC50 is 34200 nM in the assay with HCT-116 [1] and 8900 nM in the assay on KG-1.

Turning to `COc1cc([C@@H]2c3cc4c(cc3[C@@H](O[C@@H]3O[C@@H]5CO[C@@H](C)O[C@H]5[C@H](O)[C@H]3O)[C@H]3COC(=O)[C@H]23)OCO4)cc(OC)c1O` [ETOPOSIDE], the Activity was found to be 24.98% with SK-BR-3 [3], 35.17% with SK-BR-3 [4] and 15.87% in the assay on SK-BR-3 [5].

In the case of `Nc1ccn([C@@H]2O[C@H](CO)[C@@H](O)C2(F)F)c(=O)n1` [GEMCITABINE], the values for the IC50 with HCT-116 [1] and in the assay on KG-1 were 50 nM and 18 nM, respectively.

As to `Nc1nc(=O)n([C@@H]2O[C@H](CO)[C@@H](O)C2(F)F)cc1F`, the Activity with SK-BR-3 [3] was determined as 20.7%; in the assay with SK-BR-3 [6], 26.73%; in the assay on SK-BR-3 [7] it was 24.28%.

(Values after ChEMBL document CHEMBL5046312, “Rational Design of an Orally Active Anticancer Fluoropyrimidine, Pencitabine, a Hybrid of Capecitabine and Gemcitabine” (ACS Med Chem Lett, 2022).)
